Source: PubChem BioAssay
Only a selection was taken, and hits are over-represented in it overall.
A1 apoptosis 2 – A1 inhibitors via caspase activation, primary screen, cell-based, luminescence, HTS, two replicates. caspase activation, % (no concentration beside the values). AID 2465, 2010. 24,000 tested, under 10 active. MEF A1-2A-BIM cells, caspase-Glo luminescence, 3 h; percent of clofoctol response, DMSO zero; in the data active = caspase activation above about 5.9%
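system = A1-2A-BIM-expressing MEF cells | quantity = 2500 MEF cells/well | dosing = 50 nL compound per well, pinned | schedule = overnight cell settling, then 3 h compound exposure, 37 °C | signal = luminescence from DEVD-luciferin Caspase-Glo reagent, 1:1 in 50 mM HEPES, 1 h RT | read-out = Caspase-3/7 activation, seen as rise in luminescence signal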
INS-1E ATP HTS – protection of INS-1E cells from cytokine death, primary screen, ATP luminescence, single point | AID 488910, 2010 | protection from cytokine-induced ATP loss, % at 10 µM | INS-1E cytokine-induced death, 48 h; normalised: neutral wells 0, positive control 100 | 20,000 tested, 0.1% active;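 active = mean replicate protection from cytokine-induced ATP loss at least 50% and at least 75% of replicates each reaching 50%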
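Assay system: INS-1E rat insulinoma cells. Amount: 8000 cells per well. Medium: phenol-red-free RPMI with 5% fetal bovine serum. Reagent: IL-1β, TNF-α and IFN-γ cytokine mix. Doses: one compound concentration, pin transfer. Schedule: 48 h co-treatment, 10 min post-lysis read. Detection: CellTiter-Glo luminescence measuring cellular ATP.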
T cruzi intra – inhibitors of intracellular Trypanosoma cruzi, primary screen, cell-based, plate reader, single point, set 2; intracellular Trypanosoma cruzi in host cells; activity score (inhibition), % at 5.01 µM; 22,000 tested, 4.9% active; AID 651903, 2012; in the data active = activity score above about 55%;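 note: parasites and compound incubated about four days before reading; 0% = median of neutral control wells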
* hit, by the source's call; nt = no result given.

SMILES	A1 apoptosis 2	INS-1E ATP HTS	T cruzi intra
C[C@H]1CN([C@@H](C)CO)C(=O)c2cccc(NS(=O)(=O)c3ccccc3)c2O[C@H]1CN(C)Cc1ccc(C(=O)Nc2ccccc2N)cc1	-1	-10	53
C[C@H](CO)N1C[C@H](C)[C@H](CN(C)C(=O)Nc2cccc3ccccc23)Oc2ncc(-c3cccc(F)c3)cc2C1=O	0	nt	32
C[C@@H]1CN([C@H](C)CO)C(=O)c2cccc(NS(=O)(=O)c3ccc(Cl)cc3)c2O[C@H]1CN(C)Cc1ccc(Oc2ccccc2)cc1	-1	0	58*
C[C@H]1CN([C@@H](C)CO)C(=O)c2cc(NS(=O)(=O)c3ccc(Cl)cc3)ccc2O[C@@H]1CN(C)Cc1ccc(Cl)c(Cl)c1	0	-13	46
Cc1ccc(S(=O)(=O)Nc2ccc3c(c2)CC(=O)N([C@H](C)CO)C[C@H](C)[C@H](CN(C)Cc2ccc(Cl)c(Cl)c2)O3)cc1	0	-4	21
O=C(O)CCCCCC(=O)N/N=C/c1ccc(N(c2ccccc2)c2ccccc2)cc1	1	nt	nt
C[C@H](CO)N1C[C@H](C)[C@H](CN(C)C)Oc2c(NC(=O)Nc3cccc4ccccc34)cccc2C1=O	0	-13	-21
C[C@@H]1CN([C@@H](C)CO)C(=O)Cc2cc(NC(=O)Nc3ccc(C(F)(F)F)cc3)ccc2O[C@@H]1CN(C)Cc1ccc(C(F)(F)F)cc1	nt	-19	64*
C[C@H]1CN([C@@H](C)CO)C(=O)c2cccc(NC(=O)c3nc4ccccc4s3)c2O[C@@H]1CN(C)S(=O)(=O)c1ccc(Cl)cc1	-1	-17	78*
C[C@H]1CN([C@@H](C)CO)C(=O)Cc2cc(NC(=O)CCC(F)(F)F)ccc2O[C@@H]1CN(C)Cc1ccc(-c2ccccc2)cc1	nt	-53	60*
C[C@H]1CN([C@@H](C)CO)C(=O)c2cccc(NC(=O)c3ccncc3)c2O[C@H]1CN(C)Cc1ccc(Oc2ccccc2)cc1	-1	-16	82*
O=C(CCCCCC(=O)Nc1ccccc1O)N/N=C/c1ccc(N2CCCC2)cc1	0	nt	nt
C[C@@H]1CN([C@H](C)CO)C(=O)c2cc(NC(=O)NC3CCCCC3)ccc2O[C@@H]1CN(C)Cc1ccc2c(c1)OCO2	0	1	-16
CCCN(C)C[C@H]1OCCCC[C@H](C)Oc2ccc(NS(C)(=O)=O)cc2C(=O)N([C@H](C)CO)C[C@H]1C	1	nt	nt
COC(=O)CCCCCCC(=O)N/N=C/c1cc(I)cc(I)c1O	1	27	88*
NC(=O)COc1ccc(/C=N/NC(=O)c2ccccn2)cc1	-6	-8	-7
C[C@@H]1CCCCO[C@@H](CN(C)Cc2ccc(C(F)(F)F)cc2)[C@@H](C)CN([C@H](C)CO)C(=O)c2cc(NC(=O)Nc3ccc(C(F)(F)F)cc3)ccc2O1	nt	-2	72*
Cn1cc(/C=N/NC(=O)c2ccccn2)c2ccccc21	-1	-10	6
C[C@H](CO)N1C[C@H](C)[C@H](CN(C)C(=O)Nc2ccccc2)Oc2ncc(C#Cc3ccccc3)cc2C1=O	-1	nt	-5
C[C@@H]1CCCCO[C@H](CN(C)Cc2ccccc2)[C@@H](C)CN([C@H](C)CO)C(=O)c2cc(NC(=O)Nc3ccc(F)cc3)ccc2O1	-1	-3	-1
C[C@H]1CN([C@@H](C)CO)C(=O)Cc2cc(NS(=O)(=O)c3cccs3)ccc2O[C@@H]1CN(C)Cc1ccc(-c2ccccc2)cc1	-1	-15	56*
COC(=O)c1c2oc(c1C(=O)OC)C(=O)N[C@@H](Cc1ccccc1)Cn1cc(nn1)[C@H](Cc1ccccc1)NC(=O)N[C@@H](CO)CC2	0	nt	nt
COc1ccc(NC(=O)Nc2cccc3c2O[C@H](CN(C)C(=O)Nc2c(C)noc2C)[C@@H](C)CN([C@@H](C)CO)C3=O)cc1	nt	3	-14
C[C@@H]1CN([C@@H](C)CO)C(=O)c2cccc(N(C)C)c2O[C@H]1CN(C)S(=O)(=O)c1cn(C)cn1	nt	6	-6
Cc1ccc(S(=O)(=O)Nc2cccc3c2O[C@H](CN(C)Cc2ccc(C(=O)Nc4ccccc4N)cc2)[C@@H](C)CN([C@H](C)CO)C3=O)cc1	2	nt	nt
C[C@@H]1CN([C@@H](C)CO)C(=O)c2cccc(NC(=O)Nc3ccc4c(c3)OCO4)c2O[C@H]1CN(C)Cc1ccc(C(=O)Nc2ccccc2N)cc1	1	-1	68*
